LAP4-GFP MLPCN: alters LAP4-GFP fluorescence in TOR pathway yeast screen; S. cerevisiae LAP4-GFP multiplex, flow cytometry GFP, 3 h; median GFP as percent of DMSO wells; GFP response vs DMSO, % at 10 µM; 320,000 tested, 0.34% active; AID 2023;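 active means GFP response vs DMSO above a set limit, about the screen mean plus 3 SD, cut at about 150% in these data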
MEP2 TOR yeast: modulators of TOR pathway MEP2-GFP in S. cerevisiae; S. cerevisiae MEP2-GFP strain, flow cytometry GFP, 3 h; 100% = DMSO control level; GFP response vs DMSO, % at 10 µM; 330,000 tested, 0.51% active;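 active means GFP response versus DMSO above a set limit, roughly screen mean plus 3 SD, cut at about 180% in these data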;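 further: median GFP fluorescence of the barcode-gated MEP2-GFP cells per well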
RPL19A TOR yeast: yeast TOR pathway RPL19A-GFP modulation; S. cerevisiae RPL19A-GFP strain, flow cytometry, 3 h; active compounds read low; percent response vs DMSO, % at 10 µM; 330,000 tested, 0.3% active; AID 2025;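 active means percent response vs DMSO below 50%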;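 further: median channel GFP fluorescence of the barcoded RPL19A-GFP strain; lower means less RPL19A-GFP as with rapamycin TOR inhibition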
CIT2-GFP yeast: yeast TOR pathway CIT2-GFP modulation. AID 2029. GFP response vs DMSO, % at 10 µM. 320,000 tested, 0.065% active. S. cerevisiae CIT2-GFP strain, flow cytometry, 3 h; 100 means same as DMSO wells;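 active means GFP response relative to DMSO above a set limit, near the screen mean plus 3 SD, cut at about 150% in these data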;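 further: ratio of well median GFP fluorescence to mean of DMSO wells on the plate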
T cell HTS: T cell immune modulators affecting CD8 T cell-vesicle binding; AID 2052; 2C CD8+ T cell-vesicle binding, flow cytometry; active compounds read low; 330,000 tested, 0.068% active; response (vesicle binding), % at 7 µM;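 active means response, share of CD8 T cells binding vesicles, and their 90th percentile fluorescence all below set limits, cut at about 80% in these data, passing the limit was not always enough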;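 further: values below 100% mean blocked vesicle binding to the CD8+ T cells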
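Test system: purified 2C TCR transgenic mouse naive CD8+ T cells. Probe or stimulus: QL9-peptide-loaded Drosophila micro-vesicles bearing Ld, ICAM-1 and B7-1. Incubation: binding step 1.5 h, 37 °C, antibody labelling 20 min, ice. Measured by: flow cytometry of vesicle-bound cells.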
AGP1-GFP MLPCN: modulators of TOR pathway AGP1-GFP in S. cerevisiae | S. cerevisiae AGP1-GFP multiplex flow cytometry, 3 h; GFP as percent of DMSO wells | GFP response vs DMSO, % at 10 µM | 320,000 tested, 0.02% active | AID 2066;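 active means GFP response relative to DMSO above a set limit, near screen average plus 3 SD, cut at about 150% in these data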;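 further: median GFP channel fluorescence of the gated AGP1 strain per well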
LAP4-GFP pick2: second confirmation of modulators of TOR reporter LAP4-GFP in yeast; shares compounds with LAP4-GFP MLPCN; S. cerevisiae LAP4-GFP strain, flow cytometry GFP, 3 h; GFP response vs DMSO, % at 10 µM; 590 tested, 20% active; AID 2621;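 active means GFP signal as percent of the solvent control above about 150%, meaning raised reporter expression, limit read from the data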
MEP2 cherry2: second confirmation of modulators of TOR reporter MEP2-GFP in yeast | 590 tested, 10% active | shares compounds with LAP4-GFP MLPCN | AID 2622 | S. cerevisiae MEP2-GFP strain, flow cytometry GFP, 3 h | GFP response vs DMSO, % at 10 µM;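 active means GFP signal above 150% of the solvent control wells, that is a rise of more than half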;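 further: median channel GFP fluorescence of all gated yeast cells per well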
RPL19A-GFP pick2: reconfirmed modulator of RPL19A-GFP TOR reporter in yeast; shares compounds with LAP4-GFP MLPCN; S. cerevisiae RPL19A-GFP strain, flow cytometry GFP, 3 h; active compounds read low; 100% means same as DMSO wells; AID 2623; GFP response vs DMSO, % at 10 µM; 590 tested, 3% active;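 active means under 65% GFP response relative to DMSO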;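 further: median GFP channel fluorescence per well over the all cells gate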
CIT2-GFP pick2: second confirmation of modulators of TOR reporter CIT2-GFP in yeast; shares compounds with LAP4-GFP MLPCN; S. cerevisiae CIT2-GFP strain, flow cytometry GFP, 3 h; DMSO control wells read 100%; GFP response vs DMSO, % at 10 µM; 590 tested, 8% active;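 active means GFP response vs DMSO above about 150%, limit read from the data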;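 further: median green fluorescence per well over all gated yeast cells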
AGP1 GFP CP2: yeast AGP1-GFP TOR reporter modulation, second cherry pick; shares compounds with LAP4-GFP MLPCN; S. cerevisiae AGP1-GFP strain, flow cytometry GFP, 3 h; percent response vs DMSO, % at 10 µM; 590 tested, under 10 active; AID 2643;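 active means over 150 percent of DMSO response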;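 further: median GFP channel fluorescence over all cells without mother daughter split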
s288c autofluor: counter-screen for compound autofluorescence in yeast s288c cells; S. cerevisiae s288c, 520 nm autofluorescence, flow cytometry, 3 h; active compounds read high; zero means same as solvent-only cells; fluorescence change (kMESF span) at 33 µM; shares compounds with LAP4-GFP MLPCN; 610 tested, under 10 active; AID 2757;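 active means fluorescence span over the dose series, or activity score, above about 33, limit read from the data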
s288c autofl DR: yeast s288c autofluorescence artifact in dose response. shares compounds with LAP4-GFP MLPCN. S. cerevisiae s288c parental, compound autofluorescence, flow cytometry, 3 h. fluorescence change (span) at 33 µM. 110 tested, under 10 active;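 active means fluorescence change span, or the activity score built from it, above 25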
TORC1 bypass gr: stops wildtype yeast growth while TORC1 bypass cells still grow; AID 504456; growth rating (0-3) at 30 µM; 120 tested, under 10 active; shares compounds with LAP4-GFP MLPCN; S. cerevisiae BY4741 spot growth rating, 48-72 h; active compounds read low;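 active means growth rating at most 1 for wild type yeast while the TORC1 bypass strain still grows fully, rated 3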
Large screens that a line does not name were inactive (follow-up assays come after a bar, where shown). Hits are enriched below; roughly 0.96% of the tested compounds scored in any of these assays.

COc1ccc(NC(=O)N2CCC(C(=O)c3ccc(F)cc3)CC2)cc1	LAP4-GFP MLPCN 400.5 | LAP4-GFP pick2 inactive | MEP2 cherry2 inactive | RPL19A-GFP pick2 inactive | CIT2-GFP pick2 inactive | AGP1 GFP CP2 inactive
CSc1nnc2c3cc(F)ccc3n(C)c2n1	none | LAP4-GFP pick2 inactive | MEP2 cherry2 inactive | RPL19A-GFP pick2 56.9 | CIT2-GFP pick2 inactive | AGP1 GFP CP2 inactive | s288c autofluor inactive | s288c autofl DR inactive | TORC1 bypass gr inactive
CC(=O)N(C(C)=O)c1ncnc2c1c(-c1ccc(Cl)cc1)nn2C(C)(C)C	none | LAP4-GFP pick2 inactive | MEP2 cherry2 inactive | RPL19A-GFP pick2 inactive | CIT2-GFP pick2 inactive | AGP1 GFP CP2 inactive | s288c autofluor inactive
CCCc1nnc(SCC(=O)N2CCCC2)n1CC1CCCO1 (configuration not stated)	none (no result: AGP1-GFP MLPCN)
Cc1ccc(N/N=C(\C#N)C(N)=S)c(C)c1	LAP4-GFP MLPCN 161.0 | LAP4-GFP pick2 166.3 | MEP2 cherry2 218.3 | RPL19A-GFP pick2 inactive | CIT2-GFP pick2 inactive | AGP1 GFP CP2 inactive | s288c autofluor inactive
Cc1cccn2c(=O)c3cc(C#N)c(=N)n(CCCN4CCOCC4)c3nc12	none | LAP4-GFP pick2 inactive | MEP2 cherry2 inactive | RPL19A-GFP pick2 inactive | CIT2-GFP pick2 inactive | AGP1 GFP CP2 inactive
CC(C)CN1CCN(Cc2cnc(-c3ccc(Cl)cc3)nc2)CC1CCO (configuration not stated)	none | LAP4-GFP pick2 inactive | MEP2 cherry2 inactive | RPL19A-GFP pick2 inactive | CIT2-GFP pick2 inactive | AGP1 GFP CP2 inactive
COc1ccc(N2C(=O)C(Cl)=C(NCc3ccccc3)C2=O)cc1	none | s288c autofluor inactive
O=C(CCNC(=O)N1CCn2c1nc1ccccc12)NCc1ccc(F)cc1	none | LAP4-GFP pick2 inactive | MEP2 cherry2 inactive | RPL19A-GFP pick2 inactive | CIT2-GFP pick2 inactive | AGP1 GFP CP2 inactive
O=C(OCn1ncc(Br)c(Br)c1=O)c1c(F)cccc1F	LAP4-GFP MLPCN 227.3 | s288c autofluor inactive | s288c autofl DR inactive | TORC1 bypass gr inactive
CCN(CC(=O)Nc1c(F)cccc1F)C(=O)CCc1nc2cc(S(=O)(=O)N(C)C)ccc2n1CC	none
COc1ccc(-c2nc(CS(=O)CC(=O)NCc3ccc4c(c3)OCO4)c(C)o2)cc1OC (configuration not stated)	none
O=C(c1ccc2c(c1)OCCO2)N1CCN(c2ncc(C(F)(F)F)cc2Cl)CC1	none
COc1cc(SSc2cc(OC)cc([N+](=O)[O-])c2N)c(N)c([N+](=O)[O-])c1	LAP4-GFP MLPCN 235.9 | s288c autofluor inactive
Cn1c2ccc(F)cc2c2nc3ccccc3nc21	none
Cc1cc(N2CCN(S(=O)(=O)c3ccc(Br)cc3)CC2)n2ncnc2n1	none | LAP4-GFP pick2 inactive | MEP2 cherry2 inactive | RPL19A-GFP pick2 inactive | CIT2-GFP pick2 inactive | AGP1 GFP CP2 inactive
COc1ccccc1CN1CC(C(=O)N2CCC(OC)CC2)CCC1=O (configuration not stated)	none
CC1(C)C2CCC(C2)C1(C)NC(=O)CN1CCCC1 (configuration not stated)	none
C/C=C(\C)CN1CCC(Oc2cccc(C(=O)NCc3ccccn3)c2)CC1	none
Cc1cc(C)cc(C(=O)OCC(=O)N2CCCC2)c1	none
O=C1CC(Cc2ccccc2)C(=O)N1Cc1ccco1 (configuration not stated)	none
CCOC(=O)N1CCc2c(sc(NC(=O)c3ccc(Cl)s3)c2C(N)=O)C1	LAP4-GFP MLPCN 183.3 | LAP4-GFP pick2 inactive | MEP2 cherry2 inactive | RPL19A-GFP pick2 inactive | CIT2-GFP pick2 inactive | AGP1 GFP CP2 inactive
CC(=O)Nc1ccnn1C1CCN(C(=O)c2cccc(C)c2C)CC1	none
O=C(c1ccccc1)c1ccccc1N1C(=O)C=CC1=O	LAP4-GFP MLPCN 327.2 | s288c autofluor inactive
Cc1ccc(C(=O)O)cc1N=Cc1cc(Br)cc(Br)c1O	LAP4-GFP MLPCN 180 | LAP4-GFP pick2 166 | MEP2 cherry2 166 | RPL19A-GFP pick2 inactive | CIT2-GFP pick2 inactive | AGP1 GFP CP2 inactive | s288c autofluor inactive
CCOc1cc(N2CCOCC2)c(OCC)cc1NC(=O)COC(=O)c1ccc(Cl)nc1	none
C=CCn1c(C)c(/C=C/c2cc[n+](C)cc2)c2ccccc21	LAP4-GFP MLPCN 171.2, MEP2 TOR yeast 285.5, CIT2-GFP yeast 240.9 | s288c autofluor inactive
C#CCOCCOCCOCCNc1nc(N2CCN(C(=O)CCCCCCCCCCNC(=O)[C@@H](CCC(=O)O)n3cc(CCCCCN)nn3)CC2)nc(N2CCN(C(=O)CCCCCCCCCCNC(=O)[C@H](CCCCN)n3cc(C[C@@H](C)CC)nn3)CC2)n1	LAP4-GFP MLPCN 198 | LAP4-GFP pick2 inactive | MEP2 cherry2 176 | RPL19A-GFP pick2 inactive | CIT2-GFP pick2 inactive | AGP1 GFP CP2 inactive | s288c autofluor inactive
CC(C)[C@H](NC(=O)NCc1ccc(F)cc1)C(=O)O	none
O=C(CSc1nnc(-c2ccccc2Cl)o1)N1CCCC1	none
CC(=O)Nc1ncnc2c1c(-c1ccc(Cl)cc1)nn2C(C)(C)C	none | LAP4-GFP pick2 inactive | MEP2 cherry2 inactive | RPL19A-GFP pick2 59.3 | CIT2-GFP pick2 inactive | AGP1 GFP CP2 inactive | s288c autofluor inactive | s288c autofl DR inactive | TORC1 bypass gr inactive
O=C(CS(=O)(=O)c1ccc(Cl)cc1)Nc1nnc(-c2cccs2)o1	none
Cc1ccccc1NC(=O)CC(=O)c1ccccc1	none | LAP4-GFP pick2 inactive | MEP2 cherry2 inactive | RPL19A-GFP pick2 inactive | CIT2-GFP pick2 inactive | AGP1 GFP CP2 inactive
O=C(Nc1ccc(Cl)cc1)ON=C1CCCC1	none | LAP4-GFP pick2 199.0 | MEP2 cherry2 inactive | RPL19A-GFP pick2 inactive | CIT2-GFP pick2 223.9 | AGP1 GFP CP2 inactive | s288c autofluor inactive
Nc1ccccc1C#CC(=O)c1ccccc1	LAP4-GFP MLPCN 228 | LAP4-GFP pick2 179 | MEP2 cherry2 inactive | RPL19A-GFP pick2 inactive | CIT2-GFP pick2 inactive | AGP1 GFP CP2 inactive | s288c autofluor inactive
O=C(COc1ccc2ccc(=O)oc2c1)N1CCN(c2ccccc2)CC1	none
O=S(=O)(/N=C(/Sc1ccccc1)c1ccccc1)c1ccccc1	LAP4-GFP MLPCN 189.7 | s288c autofluor inactive
COc1ccc2nc(NC(=O)C3CCN(C(=O)c4ccco4)CC3)sc2c1	none

Assay outcomes: PubChem, NMMLSC
